ChEMBL document CHEMBL1138764, “Resistance-modifying agents. 11.(1) Pyrimido[5,4-d]pyrimidine modulators of antitumor drug activity. Synthesis and structure-activity relationships for nucleoside transport inhibition and binding to alpha1-acid glycoprotein” (J Med Chem, 2004)

Key:
L1210 [1] = assay: Tested for the reduction in inhibition of [3H]thymidine uptake in L1210 cells in the presence of 5 mg/mL human AGP; assay type: functional, Mus musculus
In short: (§1)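 Rapid-mixing, inhibitor-stop ³H-thymidine uptake into L1210 leukaemia cells run with 5 mg/mL human AGP present. Values are mean ± SD of three or more separate determinations. Significance of the difference from inhibition without AGP is taken at p ≤ 0.05.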

L1210 [2] = assay: Inhibition of [3H]thymidine uptake in L1210 cells at 10 uM; assay type: functional; conditions: Mus musculus
In short: (§2)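 ³H-thymidine uptake into L1210 leukaemia cells measured by a modified rapid-mixing technique with inhibitor-stop. Values are mean ± SD of three or more separate determinations. IC50 is interpolated from concentration–inhibition curves.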

L1210 [3] = assay: Inhibition of [3H]thymidine uptake in L1210 cells; assay type: functional, cell-based; conditions: Mus musculus; in short: as §2
L1210 [4] = assay: Inhibition of [3H]thymidine uptake in L1210 cells in the presence of 5 mg/mL human AGP at 1 uM; assay type: functional, Mus musculus; in short: as §1
L1210 [5] = assay: Inhibition of [3H]-thymidine uptake in L1210 cells in the presence of 5 mg/mL human AGP at 10 uM; assay type: functional, Mus musculus; in short: as §1
L1210 [6] = assay: Inhibition of [3H]thymidine uptake in L1210 cells at 1 uM; assay type: functional; conditions: Mus musculus; in short: as §2
L1210 [7] = assay: Tested for the reduction in inhibition of [3H]-thymidine uptake in L1210 cells in the presence of 5 mg/mL human AGP; NS, no significant reduction in inhibition by AGP; assay type: functional, cell-based; conditions: Mus musculus; in short: as §1
L1210 [8] = assay: Compound was tested for the inhibition of [3H]thymidine uptake in L1210 cells at 100 uM; assay type: functional; conditions: Mus musculus; in short: as §2
L1210 [9] = assay: Compound was tested (100 uM) for the inhibition of [3H]thymidine uptake in L1210 cells in the presence of 5 mg/mL human AGP; assay type: functional, Mus musculus; in short: as §1
L1210 [10] = assay: Compound was tested for the inhibition of [3H]thymidine uptake in L1210 cells at 3 uM; assay type: functional; conditions: Mus musculus; in short: as §2

`OCCN(CCO)c1nc(NCc2ccccc2)c2nc(N(CCO)CCO)nc(NCc3ccccc3)c2n1` showed a Reduction (L1210 [1]) of 44%, an inhibition at 10 µM (L1210 [2]) of 91% and an IC50 (L1210 [3]) of 0.6 µM. It also gave an Inhibition (L1210 [4]) of 21%, an Inhibition (L1210 [5]) of 75% and an inhibition at 1 µM (L1210 [6]) of 51%.
With `CC(O)CNc1nc(NCc2ccc3c(c2)OCO3)c2nc(NCC(C)O)nc(NCc3ccc4c(c3)OCO4)c2n1` (configuration not stated) the inhibition at 10 µM (L1210 [2]) was 90%, the IC50 (L1210 [3]) was 0.26 µM and the Inhibition (L1210 [4]) was 64%. For the same compound, the inhibition at 1 µM (L1210 [6]) was 69% and the Reduction (L1210 [7]) was “No significant reduction in inhibition”.
`OCC(O)COc1nc(N2CCCCC2)c2nc(OCC(O)CO)nc(N3CCCCC3)c2n1` (configuration not stated) gave an inhibition at 100 µM (L1210 [8]) of 83%, an inhibition at 10 µM (L1210 [2]) of 32% and an Inhibition (L1210 [5]) of 34%. The Inhibition (L1210 [9]) was 80% and the Reduction (L1210 [7]) was “No significant reduction in inhibition”.
`COc1ccc(CNc2nc(OCCO)nc3c(NCc4ccc(OC)cc4)nc(OCCO)nc23)cc1` gave an inhibition at 10 µM (L1210 [2]) of 88%, an IC50 (L1210 [3]) of 0.67 µM and an inhibition at 1 µM (L1210 [6]) of 40%. For the same compound, the Reduction (L1210 [7]) was “No significant reduction in inhibition”.
`OCC(O)COc1nc(N2CCCCC2)c2nc(OC[C@@H](O)CO)nc(N3CCCCC3)c2n1` (some centres not stated) gave a Reduction (L1210 [1]) of 22%, an inhibition at 100 µM (L1210 [8]) of 91% and an inhibition at 10 µM (L1210 [2]) of 37%. For the same compound, the IC50 (L1210 [3]) was 8.8 µM and the Inhibition (L1210 [5]) was 29%.
`CC1(C)OC[C@@H](COc2nc(N3CCCCC3)c3nc(OC[C@@H]4COC(C)(C)O4)nc(N4CCCCC4)c3n2)O1` showed an inhibition at 10 µM (L1210 [2]) of 100% and an inhibition at 3 µM (L1210 [10]) of 76%.
